Reference: ChEMBL document CHEMBL1123193, “The lysine pathway as a target for a new genera of synthetic antibacterial antibiotics?” (1986)
Converted amounts (≈) assume the structure as drawn.

Experiments:
Escherichia coli [1] = assay: Compound is evaluated for the growth of Escherichia coli W7 in the liquid medium at 100 ug/mL.; Absence of growth; assay type: functional, organism-based
Escherichia coli [2] = assay: Percent of inhibition of diaminopimelic acid decarboxylase at 2 mmol of amino acid, 1.05 mmol/L of labeled meso-DAP, and 32 umol/L of PLP
In short: (§1)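 Enzyme was meso-DAP decarboxylase isolated and purified from E. coli ATCC 9637. Inhibition measured as decarboxylation of labeled meso-DAP in the presence of the test amino acid.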

Escherichia coli [3] = assay: Percent of inhibition of diaminopimelic acid decarboxylase at 1 mmol of amino acid, 1.05 mmol/L of labeled meso-DAP, and 32 umol/L of PLP; in short: as §1
Escherichia coli [4] = assay: Compound is evaluated for the inhibition of bacterial growth (Escherichia coli ATCC 9637) in the liquid medium at 5 mmol of amino acid; assay type: functional
In short: (§2)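 Davis and Mingioli liquid medium, 4.8 mL, inoculated with 0.2 mL of an 18-h liquid culture of the test organism, with 0.1 mL of compound solution added. Growth followed by absorbance at 660 nm. Percent inhibition calculated after 6 h at 37 °C.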

Escherichia coli [5] = assay: Compound is evaluated for the inhibition of bacterial growth (Escherichia coli ATCC 9637) in the liquid medium at 2 mmol of amino acid; assay type: functional; in short: as §2
Citrobacter freundii = assay: Minimum inhibitory concentration compared to D-cycloserine, against Citrobacter freundii 55.13; assay type: functional
In short: (§3)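 Agar dilution on Davis and Mingioli solid medium, supplemented with amino acids where needed. MIC taken as the lowest concentration giving complete growth inhibition, expressed in micrograms.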

Escherichia coli [6] = assay: Minimum inhibitory concentration compared to D-cycloserine, against Escherichia coli UB 1005; assay type: functional; in short: as §3
Escherichia coli [7] = assay: Minimum inhibitory concentration required for the inhibition of Escherichia coli ATCC 9637; assay type: functional; in short: as §3
Serratia marcescens = assay: Minimum inhibitory concentration compared to D-cycloserine, against Serratia marcescens A 174; assay type: functional; in short: as §3
Pseudomonas aeruginosa [8] = assay: Not Plasmodium species; assay type: functional
[9] = Minimum inhibitory concentration compared to D-cycloserine, against Moraxella glucidolytica 52.90; assay type: functional; in short: as §3
Escherichia coli [10] = assay: Minimum inhibitory concentration compared to D-cycloserine, against Escherichia coli DC2; assay type: functional; in short: as §3
Providencia rettgeri = assay: Minimum inhibitory concentration compared to D-cycloserine, against Proteus rettgeri 53.100; assay type: functional; in short: as §3
Klebsiella pneumoniae = assay: Minimum inhibitory concentration compared to D-cycloserine, against Klebsiella pneumoniae 53.153; assay type: functional; in short: as §3
Pseudomonas aeruginosa [11] = assay: Minimum inhibitory concentration compared to D-cycloserine, against Pseudomonas aeruginosa A22; assay type: functional; in short: as §3
[12] = test system: Providencia alcalifaciens; assay: Minimum inhibitory concentration compared to D-cycloserine, against providencia alcalifaciens 58.62; assay type: functional; in short: as §3
Serratia liquefaciens = assay: Minimum inhibitory concentration compared to D-cycloserine, against Serratia liquefaciens 52.56; assay type: functional; in short: as §3
Enterobacter cloacae [13] = assay: Minimum inhibitory concentration compared to D-cycloserine, against Enterobacter cloacae 60.22
Escherichia coli [14] = assay: Minimum inhibitory concentration compared to D-cycloserine, against Escherichia coli ATCC 9637; assay type: functional; in short: as §3
Pseudomonas aeruginosa [15] = assay: Minimum inhibitory concentration required for the inhibition of Pseudomonas aeruginosa A22; assay type: functional; in short: as §3
Escherichia coli [16] = assay: Percent of inhibition of diaminopimelic acid decarboxylase at 5 mmol of amino acid; in short: as §1
Escherichia coli [17] = assay: Percent of inhibition of diaminopimelic acid decarboxylase at 1 mmol of amino acid; in short: as §1
Escherichia coli [18] = assay: Compound is evaluated for the inhibition of bacterial growth (Escherichia coli ATCC 9637) in the liquid medium at 1 mmol of amino acid; assay type: functional; in short: as §2
Escherichia coli [19] = assay: Percent of inhibition of diaminopimelic acid decarboxylase at 5 mmol of amino acid, 1.05 mmol/L of labeled meso-DAP, and 32 umol/L of PLP; in short: as §1
Escherichia coli [20] = assay: Percent of inhibition of diaminopimelic acid decarboxylase at 10 mmol of amino acid, 1.05 mmol/L of labeled meso-DAP, and 32 umol/L of PLP; in short: as §1
Escherichia coli [21] = assay: Percent of inhibition of diaminopimelic acid decarboxylase at 5 mmol of amino acids, 1.05 mmol/L of labeled meso-DAP, and 32 umol/L of PLP; in short: as §1
Escherichia coli [22] = assay: Percent of inhibition of diaminopimelic acid decarboxylase at 2 mmol of amino acids, 1.05 mmol/L of labeled meso-DAP, and 32 umol/L of PLP; in short: as §1
Escherichia coli [23] = assay: Percent of inhibition of diaminopimelic acid decarboxylase at 10 mmol of amino acids, 1.05 mmol/L of labeled meso-DAP, and 32 umol/L of PLP; in short: as §1
Escherichia coli [24] = assay: Percent of inhibition of diaminopimelic acid decarboxylase at 1 mmol of amino acids, 1.05 mmol/L of labeled meso-DAP, and 32 umol/L of PLP; in short: as §1
Escherichia coli [25] = assay: Compound is evaluated for the growth of Escherichia coli W7 in the presence lysine in liquid medium; Growth is observed; assay type: functional, organism-based
Escherichia coli [26] = assay: Percent of inhibition of DAP decarboxylase at 10 mmol of amino acids, 1.05 mmol/L of labeled meso-DAP, and 32 umol/L of PLP; in short: as §1
Escherichia coli [27] = assay: Percent of inhibition of v decarboxylase at 1 mmol of amino acids, 1.05 mmol/L of labeled meso-DAP, and 32 umol/L of PLP; in short: as §1
Enterobacter cloacae [28] = assay: Minimum inhibitory concentration compared to D-cycloserine, against Enterobacter cloacae 60.22; remark: listed apart in the source
[29] = Escherichia coli, ATCC 9637, read-out: MIC
[30] = Pseudomonas aeruginosa, read-out: MIC

N[C@H](CCC[C@H](N)C(=O)O)C(=O)O
Bacterial growth (Escherichia coli [1]): Absence of growth

CC(N)(/C=C/CC(N)C(=O)O)C(=O)O (stereo unspecified)
inhibition (Escherichia coli [2]): 0% | inhibition (Escherichia coli [3]): 0% | Inhibition (Escherichia coli [4]): 0% | Inhibition (Escherichia coli [5]): 0%

N[C@@H]1CONC1=O [CYCLOSERINE]
MIC (Citrobacter freundii): 2 µg/mL (≈ 19.6 µM) | MIC (Escherichia coli [6]): 32 µg/mL (≈ 313 µM) | MIC (Escherichia coli [7]; [29]): 0.25 µg/mL (≈ 2.45 µM) | MIC (Serratia marcescens): 128 µg/mL (≈ 1250 µM) | MIC (Pseudomonas aeruginosa [8]): 128 µg/mL (≈ 1250 µM) | MIC [9]: 128 µg/mL (≈ 1250 µM) | MIC (Escherichia coli [10]): 128 µg/mL (≈ 1250 µM) | MIC (Providencia rettgeri): 128 µg/mL (≈ 1250 µM) | MIC (Klebsiella pneumoniae): 8 µg/mL (≈ 78.4 µM) | MIC (Pseudomonas aeruginosa [11]): 64 µg/mL (≈ 627 µM) | MIC [12]: 8 µg/mL (≈ 78.4 µM) | MIC (Serratia liquefaciens): 8 µg/mL (≈ 78.4 µM) | MIC (Enterobacter cloacae [13]): 2 µg/mL (≈ 19.6 µM) | MIC (Escherichia coli [14]): 0.5 µg/mL (≈ 4.9 µM)

C=C(CC(N)C(=O)O)CC(N)C(=O)O (single isomer, unassigned; (-))
MIC (Escherichia coli [7]; Escherichia coli, ATCC 9637): 4 µg/mL (≈ 19.8 µM) | MIC (Pseudomonas aeruginosa [15]; [30]): 4 µg/mL (≈ 19.8 µM)

NC(/C=C(\Cl)CC(N)C(=O)O)C(=O)O (stereo unspecified)
MIC (Escherichia coli [7]): > 128 µg/mL | inhibition (Escherichia coli [16]): 53% | inhibition (Escherichia coli [17]): 18% | Inhibition (Escherichia coli [4]): 50%

NC(/C=C/CC(N)C(=O)O)C(=O)O (stereo unspecified)
inhibition (Escherichia coli [2]): 77% | inhibition (Escherichia coli [3]): 65% | Inhibition (Escherichia coli [4]): 0% | Inhibition (Escherichia coli [18]): 0% | Inhibition (Escherichia coli [5]): 0%

CC(CC(N)C(=O)O)CC(N)C(=O)O (stereo unspecified)
inhibition (Escherichia coli [19]): 43% | inhibition (Escherichia coli [3]): 12% | inhibition (Escherichia coli [20]): 55% | Inhibition (Escherichia coli [4]): 0% | Inhibition (Escherichia coli [5]): 0%

C/C(=C\C(N)C(=O)O)CC(N)C(=O)O (stereo unspecified)
inhibition (Escherichia coli [21]): 50% | Inhibition (Escherichia coli [4]): 50% | Inhibition (Escherichia coli [18]): 0% | Inhibition (Escherichia coli [5]): 21% | inhibition (Escherichia coli [22]): 20%

C[C@@H]1O[C@@H]1P(=O)(O)O [FOSFOMYCIN]
MIC (Escherichia coli [7]; [29]): 16 µg/mL (≈ 116 µM) | MIC (Pseudomonas aeruginosa [8]): 32 µg/mL (≈ 232 µM)

C=C(C[C@@H](N)C(=O)O)C[C@@H](N)C(=O)O.C=C(C[C@H](N)C(=O)O)C[C@H](N)C(=O)O
MIC (Citrobacter freundii): 8 µg/mL | inhibition (Escherichia coli [23]): 20% | MIC (Escherichia coli [6]): 8 µg/mL | MIC (Escherichia coli [7]): 2 µg/mL | MIC (Serratia marcescens): 4 µg/mL | MIC [9]: 8 µg/mL | MIC (Escherichia coli [10]): 8 µg/mL | inhibition (Escherichia coli [21]): 10% | MIC (Providencia rettgeri): 64 µg/mL | inhibition (Escherichia coli [24]): 5% | MIC (Pseudomonas aeruginosa [15]; [30]): 4 µg/mL | MIC (Klebsiella pneumoniae): 16 µg/mL | MIC (Pseudomonas aeruginosa [11]): 32 µg/mL | MIC [12]: 32 µg/mL | MIC (Serratia liquefaciens): 4 µg/mL | MIC (Enterobacter cloacae [13]): 16 µg/mL | MIC (Escherichia coli [14]): 16 µg/mL

C=C(CC(N)C(=O)O)CC(N)C(=O)O (stereo in doubt; 4) [listing 1 of 2 here]
inhibition (Escherichia coli [23]): 30% | Bacterial growth (Escherichia coli [25]): Growth | inhibition (Escherichia coli [21]): 15% | inhibition (Escherichia coli [24]): 5%

NCCCC[C@H](N)C(=O)O
Bacterial growth (Escherichia coli [1]): Absence of growth

C=C(C[C@@H](N)C(=O)O)C[C@H](N)C(=O)O
MIC (Citrobacter freundii): 32 µg/mL (≈ 158 µM) | MIC (Escherichia coli [6]): 2 µg/mL (≈ 9.89 µM) | MIC (Escherichia coli [7]): 2 µg/mL (≈ 9.89 µM) | MIC (Serratia marcescens): 4 µg/mL (≈ 19.8 µM) | inhibition (Escherichia coli [26]): 30% | MIC [9]: 16 µg/mL (≈ 79.1 µM) | MIC (Escherichia coli [10]): 4 µg/mL (≈ 19.8 µM) | inhibition (Escherichia coli [21]): 22% | MIC (Providencia rettgeri): 64 µg/mL (≈ 317 µM) | inhibition (Escherichia coli [24]): 8% | MIC (Pseudomonas aeruginosa [15]; [30]): 4 µg/mL (≈ 19.8 µM) | MIC (Klebsiella pneumoniae): 16 µg/mL (≈ 79.1 µM) | MIC (Pseudomonas aeruginosa [11]): 16 µg/mL (≈ 79.1 µM) | MIC [12]: 128 µg/mL (≈ 633 µM) | MIC (Serratia liquefaciens): 2 µg/mL (≈ 9.89 µM) | MIC (Enterobacter cloacae [13]): 16 µg/mL (≈ 79.1 µM) | MIC (Escherichia coli [14]): 32 µg/mL (≈ 158 µM)

CC1(C)S[C@@H]2[C@H](NC(=O)[C@H](N)c3ccccc3)C(=O)N2[C@H]1C(=O)O [AMPICILLIN]
MIC (Escherichia coli [7]; [29]): 5 µg/mL (≈ 14.3 µM) | MIC (Pseudomonas aeruginosa [8]): 512 µg/mL (≈ 1470 µM)

CC(N)(CCCC(N)C(=O)O)C(=O)O (stereo unspecified)
inhibition (Escherichia coli [27]): 8% | MIC (Escherichia coli [7]): 512 µg/mL (≈ 2510 µM) | inhibition (Escherichia coli [21]): 35% | Inhibition (Escherichia coli [4]): 90% | Inhibition (Escherichia coli [18]): 38% | Inhibition (Escherichia coli [5]): 74% | inhibition (Escherichia coli [22]): 18%

C=C(CC(N)C(=O)O)CC(N)C(=O)O (stereo in doubt; (+)-4)
MIC (Escherichia coli [7]): 6 µg/mL (≈ 29.7 µM) | MIC (Pseudomonas aeruginosa [15]): 6 µg/mL (≈ 29.7 µM)

C/C(=C/C(N)C(=O)O)CC(N)C(=O)O (stereo unspecified)
inhibition (Escherichia coli [23]): 73% | inhibition (Escherichia coli [21]): 54% | inhibition (Escherichia coli [24]): 17% | Inhibition (Escherichia coli [4]): 55% | Inhibition (Escherichia coli [18]): 0% | Inhibition (Escherichia coli [5]): 0% | inhibition (Escherichia coli [22]): 33%

C=C(CC(N)C(=O)O)CC(N)C(=O)O (stereo in doubt; 4) [listing 2 of 2 here]
MIC (Citrobacter freundii): 16 µg/mL (≈ 79.1 µM) | MIC (Escherichia coli [6]): 2 µg/mL (≈ 9.89 µM) | MIC (Escherichia coli [7]): 2 µg/mL (≈ 9.89 µM) | MIC (Serratia marcescens): 2 µg/mL (≈ 9.89 µM) | MIC (Enterobacter cloacae [28]): 16 µg/mL (≈ 79.1 µM) | MIC [9]: 16 µg/mL (≈ 79.1 µM) | MIC (Escherichia coli [10]): 32 µg/mL (≈ 158 µM) | MIC (Providencia rettgeri): 128 µg/mL (≈ 633 µM) | MIC (Pseudomonas aeruginosa [15]): 4 µg/mL (≈ 19.8 µM) | MIC (Klebsiella pneumoniae): 32 µg/mL (≈ 158 µM) | MIC (Pseudomonas aeruginosa [11]): 16 µg/mL (≈ 79.1 µM) | Inhibition (Escherichia coli [4]): 95% | Inhibition (Escherichia coli [18]): 90% | Inhibition (Escherichia coli [5]): 90% | MIC [12]: 128 µg/mL (≈ 633 µM) | MIC (Serratia liquefaciens): 2 µg/mL (≈ 9.89 µM) | MIC (Escherichia coli [14]): 32 µg/mL (≈ 158 µM)
